In ChEMBL document CHEMBL1145905, “Design and synthesis of novel dimeric morphinan ligands for kappa and micro opioid receptors” (J Med Chem, 2003):
Calls of active or inactive are those of the source. No cut-off for these calls is given here.

What was measured:
[1] = biological target: Opioid receptors; mu & kappa (Homo sapiens) (UniProt P41145+P35372); test: Selective inhibitory activity was determined against kappa & mu opioid receptor in chinese Hamster Ovary (CHO) cell membranes
[2] = biological target: Opioid receptors; delta & kappa (Homo sapiens) (UniProt P41145+P41143); test: Selective inhibitory activity was determined against kappa & delta opioid receptor in chinese Hamster Ovary (CHO) cell membranes
[3] = biological target: T1, Mu-type opioid receptor (Homo sapiens, UniProt P35372); test: Percent maximal stimulation in [35S]-GTP-gamma S binding assay mediated by the Opioid receptor mu 1 in chinese Hamster Ovary (CHO)membranes
[4] = biological target: T2, Kappa-type opioid receptor (Homo sapiens, UniProt P41145); test: Inhibitory activity in stimulating [35S]-GTP-gamma S binding mediated by the Opioid receptor kappa 1 in chinese Hamster Ovary (CHO) cell membranes was determined; assay type: functional
[5] = biological target: T1, Mu-type opioid receptor; test: Inhibitory activity against Opioid receptor mu 1 in chinese Hamster Ovary (CHO) cells membranes was determined using [3H]-DAMGO radioligand; assay type: cell-based
[6] = biological target: T1, Mu-type opioid receptor
[7] = biological target: T1, Mu-type opioid receptor; test: Maximal percent inhibitory activity was determined in stimulating [35S]-GTP-gamma S binding mediated by the Opioid receptor mu 1 in chinese Hamster Ovary (CHO) cell membranes
Summary of the method: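 Antagonist mode: human μ-CHO membranes (7.5 μg protein) with 200 nM DAMGO plus varying compound concentrations, 3 μM GDP, […] [35S]GTPγS, 60 min at 30 °C, pH 7.4 buffer with Mg2+/NaCl/EGTA; filtration, counting.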

[8] = biological target: T2, Kappa-type opioid receptor; test: Percent maximal stimulation in [35S]-GTP-gamma S binding assay mediated by the Opioid receptor kappa 1 in chinese Hamster Ovary (CHO)membranes; assay type: functional
[9] = biological target: Delta-type opioid receptor (Homo sapiens, UniProt P41143); test: Inhibitory activity against Opioid receptor delta 1 in chinese Hamster Ovary (CHO) cell membranes was determined using [3H]naltrindole radioligand
[10] = biological target: T1, Mu-type opioid receptor; test: Inhibitory activity was determined in stimulating [35S]-GTP-gamma S binding mediated by the Opioid receptor mu 1 in chinese Hamster Ovary (CHO)membranes
[11] = biological target: T2, Kappa-type opioid receptor; test: Inhibitory activity against Opioid receptor kappa 1 in chinese Hamster Ovary (CHO) cell membranes was determined using [3H]U-69593 radioligand
[12] = biological target: T2, Kappa-type opioid receptor; test: Maximal percent inhibitory activity in stimulating [35S]-GTP-gamma S binding mediated by the Opioid receptor kappa 1 in chinese Hamster Ovary (CHO) cell membranes; No Effect; assay type: functional
Summary of the method: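 Antagonist mode: human κ-CHO membranes (15 μg protein) with 100 nM U50,488 plus varying compound concentrations, 3 μM GDP, […] [35S]GTPγS, 60 min at 30 °C, pH 7.4 buffer with Mg2+/NaCl/EGTA; filtration, counting.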

[13] = biological target: T2, Kappa-type opioid receptor; test: Inhibitory activity in stimulating [35S]-GTP-gamma S binding mediated by the Opioid receptor kappa 1 in chinese Hamster Ovary (CHO) cell membranes; assay type: functional
Summary of the method: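 Antagonist mode: membranes of CHO cells stably expressing human κ receptor (15 µg protein/tube) incubated with varying compound concentrations plus 100 nM U50,488, 60 min at 30 °C, in Tris/MgCl2/NaCl/EGTA buffer pH 7.4 with 3 µM GDP and [35S]GTPγS. Filtration, scintillation counting. Nonspecific binding with 10 µM GTPγS.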

Sequence of Opioid receptors; mu & kappa (Homo sapiens) (P35372 whole entry, looked up): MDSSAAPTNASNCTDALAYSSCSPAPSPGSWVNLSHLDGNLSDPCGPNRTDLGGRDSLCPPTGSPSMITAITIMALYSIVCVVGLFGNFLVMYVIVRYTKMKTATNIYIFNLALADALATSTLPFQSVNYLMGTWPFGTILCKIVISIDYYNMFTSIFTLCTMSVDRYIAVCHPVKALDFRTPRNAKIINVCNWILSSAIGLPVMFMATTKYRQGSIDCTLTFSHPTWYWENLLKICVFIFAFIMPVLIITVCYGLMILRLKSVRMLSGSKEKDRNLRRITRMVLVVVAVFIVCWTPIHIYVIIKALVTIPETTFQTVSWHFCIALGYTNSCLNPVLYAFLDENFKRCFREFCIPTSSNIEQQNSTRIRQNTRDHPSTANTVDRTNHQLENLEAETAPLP
Sequence of Opioid receptors; mu & kappa (Homo sapiens) (P41145 whole entry, looked up): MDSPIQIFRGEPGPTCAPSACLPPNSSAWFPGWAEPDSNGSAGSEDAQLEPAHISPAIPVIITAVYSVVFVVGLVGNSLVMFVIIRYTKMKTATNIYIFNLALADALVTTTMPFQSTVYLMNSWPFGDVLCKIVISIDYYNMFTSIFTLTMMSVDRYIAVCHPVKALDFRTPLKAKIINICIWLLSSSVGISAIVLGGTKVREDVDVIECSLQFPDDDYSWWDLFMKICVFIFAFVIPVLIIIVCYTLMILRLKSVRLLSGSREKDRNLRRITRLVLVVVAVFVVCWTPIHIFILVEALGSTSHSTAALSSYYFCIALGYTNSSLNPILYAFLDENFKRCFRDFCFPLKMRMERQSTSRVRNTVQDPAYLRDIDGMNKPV
T1 sequence (P35372 whole entry): as the sequence (P35372 whole entry, looked up) above
Sequence of Delta-type opioid receptor (P41143 whole entry): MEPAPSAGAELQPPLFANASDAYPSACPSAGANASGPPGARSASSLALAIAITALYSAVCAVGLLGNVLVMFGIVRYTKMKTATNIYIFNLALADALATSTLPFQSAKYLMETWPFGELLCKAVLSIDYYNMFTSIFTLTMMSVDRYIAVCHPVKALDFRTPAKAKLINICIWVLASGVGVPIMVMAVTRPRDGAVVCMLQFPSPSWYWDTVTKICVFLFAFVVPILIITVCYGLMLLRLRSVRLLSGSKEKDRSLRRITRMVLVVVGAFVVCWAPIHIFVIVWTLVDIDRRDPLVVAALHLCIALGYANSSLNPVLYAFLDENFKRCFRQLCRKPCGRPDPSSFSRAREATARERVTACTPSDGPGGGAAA
Sequence of Opioid receptors; delta & kappa (Homo sapiens) (P41143 whole entry, looked up): as the sequence (P41143 whole entry) above
Sequence of Opioid receptors; delta & kappa (Homo sapiens) (P41145 whole entry, looked up): as the sequence (P41145 whole entry, looked up) above
T2 sequence (P41145 whole entry): as the sequence (P41145 whole entry, looked up) above

SMILES	Selectivity [1]	Selectivity [2]	Emax [3] [%]	EC50 [4] [nM]	Ki [5] [nM]	EC50 [6] [nM]	Imax [7] [%]	Emax [8] [%]	Ki [9] [nM]	IC50 [10] [nM]	Ki [11] [nM]	NE [12]	IC50 [13] [nM]	NT [12]
O=C(CCC(=O)Oc1ccc2c(c1)[C@@]13CCCC[C@H]1[C@@H](C2)N(CC1CCC1)CC3)Oc1ccc2c(c1)[C@@]13CCCC[C@H]1[C@@H](C2)N(CC1CCC1)CC3	2	120	50	4.5	0.16	7.4	50	70	9.4	170	0.076	inactive		
O=C(CCCCCCCCCCC(=O)Oc1ccc2c(c1)[C@@]13CCCC[C@H]1[C@@H](C2)N(CC1CCC1)CC3)Oc1ccc2c(c1)[C@@]13CCCC[C@H]1[C@@H](C2)N(CC1CCC1)CC3	2	75	14	8.1	1.8		60	90	82	100	1.1	inactive		
Oc1ccc2c(c1)[C@@]13CCCC[C@H]1[C@@H](C2)N(CC1CC1)CC3							50							
O=C(/C=C/C(=O)Oc1ccc2c(c1)[C@@]13CCCC[C@H]1[C@@H](C2)N(CC1CCC1)CC3)Oc1ccc2c(c1)[C@@]13CCCC[C@H]1[C@@H](C2)N(CC1CCC1)CC3	3	120	50	2.3	0.2	2.9	100	90	9.4	610	0.078		2400	
O=C(Oc1ccc2c(c1)[C@@]13CCCC[C@H]1[C@@H](C2)N(CC1CCC1)CC3)c1ccc(C(=O)Oc2ccc3c(c2)[C@@]24CCCC[C@H]2[C@@H](C3)N(CC2CCC2)CC4)cc1	1	100			4.7				400		4.2			
O=C(CCCCCCCCC(=O)Oc1ccc2c(c1)[C@@]13CCCC[C@H]1[C@@H](C2)N(CC1CC1)CC3)Oc1ccc2c(c1)[C@@]13CCCC[C@H]1[C@@H](C2)N(CC1CC1)CC3	2	80	30	4.9	0.93		100	90	32	90	0.41			
O=C(CCC(=O)Oc1ccc2c(c1)[C@@]13CCCC[C@H]1[C@@H](C2)N(CC1CC1)CC3)Oc1ccc2c(c1)[C@@]13CCCC[C@H]1[C@@H](C2)N(CC1CC1)CC3	1	40	10	3.3	0.14		60	70	3.8	1.8	0.1			
c1cc2c(cc1OCCCCCCCCCCOc1ccc3c(c1)[C@@]14CCCC[C@H]1[C@@H](C3)N(CC1CCC1)CC4)[C@@]13CCCC[C@H]1[C@@H](C2)N(CC1CCC1)CC3	0.5	20			66				2500		120			
O=C(CCCCCCCCC(=O)Oc1ccc2c(c1)[C@@]13CCCC[C@H]1[C@@H](C2)N(CC1CCC1)CC3)Oc1ccc2c(c1)[C@@]13CCCC[C@H]1[C@@H](C2)N(CC1CCC1)CC3	2	90	50	0.85	0.09	1.3	60	60	4.2	16	0.049	inactive		
O=C(Oc1ccc2c(c1)[C@@]13CCCC[C@H]1[C@@H](C2)N(CC1CCC1)CC3)[C@H]1C[C@H]1C(=O)Oc1ccc2c(c1)[C@@]13CCCC[C@H]1[C@@H](C2)N(CC1CCC1)CC3	2	90			0.28				16		0.17			
Oc1ccc2c(c1)[C@@]13CCCC[C@H]1[C@@H](C2)N(CCCN1CC[C@]24CCCC[C@H]2[C@H]1Cc1ccc(O)cc14)CC3	2	25			48				600		24			
O=C(Oc1ccc2c(c1)[C@@]13CCCC[C@H]1[C@@H](C2)N(CC1CCC1)CC3)c1cccc(C(=O)Oc2ccc3c(c2)[C@@]24CCCC[C@H]2[C@@H](C3)N(CC2CCC2)CC4)c1	1	270			3.3				920		3.4			
O=C(CCCC(=O)Oc1ccc2c(c1)[C@@]13CCCC[C@H]1[C@@H](C2)N(CC1CCC1)CC3)Oc1ccc2c(c1)[C@@]13CCCC[C@H]1[C@@H](C2)N(CC1CCC1)CC3	3	70			3.3				80		1.2			
c1cc2c(cc1OCCCCOc1ccc3c(c1)[C@@]14CCCC[C@H]1[C@@H](C3)N(CC1CCC1)CC4)[C@@]13CCCC[C@H]1[C@@H](C2)N(CC1CCC1)CC3	2	40			29				730		18			
CN1CC[C@]23CCCC[C@H]2[C@H]1Cc1ccc(O)cc13 [LEVORPHANOL]											2.3			
O=C(CCCCCCC(=O)Oc1ccc2c(c1)[C@@]13CCCC[C@H]1[C@@H](C2)N(CC1CCC1)CC3)Oc1ccc2c(c1)[C@@]13CCCC[C@H]1[C@@H](C2)N(CC1CCC1)CC3	1	37	60	11	0.89	10	100	80	24	90	0.65	inactive		
COC(=O)CCCCCCCCC(=O)Oc1ccc2c(c1)[C@@]13CCCC[C@H]1[C@@H](C2)N(CC1CCC1)CC3	3	630	60	5.7	0.23	8	50	90	44	130	0.07			inactive
Oc1ccc2c(c1)[C@@]13CCCC[C@H]1[C@@H](C2)N(CC1CCC1)CC3 [BUTORPHAN]				1.3							0.079			
Oc1ccc2c(c1)[C@@]13CCCC[C@H]1[C@@H](C2)N(CCCCCCN1CC[C@]24CCCC[C@H]2[C@H]1Cc1ccc(O)cc14)CC3	1	7			52				370		50			
O=C(CCCCCCCC(=O)Oc1ccc2c(c1)[C@@]13CCCC[C@H]1[C@@H](C2)N(CC1CCC1)CC3)Oc1ccc2c(c1)[C@@]13CCCC[C@H]1[C@@H](C2)N(CC1CCC1)CC3	2	35	57	15	0.97	11	54	80	21	360	0.59	inactive		
